# Assay results as given in the EternaBench riboswitch data.
# Test system: MS2 coat protein
# Experiment: apparent Kd, MS2 coat protein; higher = weaker binding; RNA-MaP array; FMN 200 µM where present
# Summary of the method: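 In 100 mM Tris-HCl pH 7.5, 80 mM KCl, 4 mM MgCl2, BSA, DTT, yeast tRNA and Tween-20, SNAP-549-labelled MS2 coat protein was titrated from 0.7 or 1.5 nM, doubling to 3 µM, over designs transcribed by stalled E. coli RNA polymerase on Illumina sequencing-chip clusters. This was done first without ligand, then with ligand held constant. After green signal was normalised to red-channel RNA signal and control-cluster median Fmax, the apparent Kd was taken as the median of filtered per-cluster binding-curve fits.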
# [1] = designed as: OFF switch for flavin mononucleotide, no ligand
# [2] = ligand present: flavin mononucleotide, designed as: OFF switch for flavin mononucleotide
# [3] = designed as: ON switch for flavin mononucleotide, no ligand
# [4] = ligand present: flavin mononucleotide, designed as: ON switch for flavin mononucleotide
Sequence,apparent Kd [1],apparent Kd [2],apparent Kd [3],apparent Kd [4]
CAGACGUCAGGAUAUCUGAUGUCUAACUUCGGUUAGACAUCAGAGAAGGGACAUGAGGAUCACCCAUGUCUGAA,0.0254 µM,0.0236 µM,–,–
CAGCAAAGGUAGAAGGCAGUACUGAUACAGUACUGAGGAUAUACAUGAGGAUCACCCAUGUUCUUCAGCUGGAAAUAAAUAAAA,0.00898 µM,0.134 µM,–,–
CAGCACUAUCGAGAGGAUAUGCGGUGAUGGACAUGAGGAUCACCCAUGUUAGCGAUGGCAUCACGGCAGAAGGCUCUGCUGCUGC,–,–,0.0156 µM,0.0128 µM
CAGCCCUGAGGAUAUCCAUCCUUGUACAUGAGGAUCACCCAUGUUUUCCUCUGGGCUUUCGGAGAAGGCAGGUAUC,0.0744 µM,0.0685 µM,–,–
CAGCGAUAGCUAAAGUAUCUAUCAGAGGAUAUUCAUGAAACAUGAGGAUCACCCAUGUGAAACUGGGAGAAGGCUGAUAGAUAG,–,–,–,0.00592 µM
CAGCGAUAGCUGAACAAUCUAUCACAGGAUAUUCAUAAAACAUGAGGAUCACCCAUGUGAAAUUGGGAGAAGGGUGAUAGAUUG,–,–,0.0108 µM,0.00504 µM
CAGCGCUGUCGAGAGGAUAUGCGGUGAUGGACAUGAGGAUCACCCAUGUUAGCGACAGCAUCACGGCAGAAGGCUCUACCGCUGC,–,–,0.0315 µM,0.0217 µM
CAGCUGAAUGUGAGGAUAUGUCUAGCUUCGGCUAGACAGAAGGCACAUGAGGAUCACCCAUGUCUCAACAGCUG,0.0367 µM,0.488 µM,–,–
CAGGUAGACUGAGGAUAUACAAGACUUAGUCUAUCUAGGUCAAAAUCCACAUGAGGAUCACCCAUGUAGAAGGCAGUCUGCCUG,0.0176 µM,0.0468 µM,–,–
CAGGUAGCUACAGGAUAUACACAGCUCAGUAAACUGAGCAAAACAACUACAUGAGGAUCACCCAUGUAGAAGGGUAGCUGCCUG,0.017 µM,0.0171 µM,–,–
CAGGUAGCUACAGGAUAUACACGUCUGGAUAAACCAGACGAAUACCUUACAUGAGGAUCACCCAUGUAGAAGGGUAGCUGCCUG,0.0169 µM,0.0198 µM,–,–
CAGGUCUGAGGAUAUCCAUCCUCCUACAUGAGGAUCACCCAUGUUUCCCUCUGGGUUUUCGGAGAAGGCAGUUUUU,0.749 µM,0.525 µM,–,–
CAGGUUAGAGGAUAUACGUAGGUACAGAUCUGUGUGUUUCUACAUGAGGAUCACCCAUGUAGAAGGCUAUCCUG,0.0256 µM,0.02 µM,–,–
CAGUACUGAGGAUAUACAUGAGGAUCACCCAUGUGUUCCAGCUAGGAUACUAGCAAAAGUAGAAGGCAGUACUG,0.0246 µM,0.443 µM,–,–
CAGUUCUGAGGAUAUCCACCCUCCUACAUGAGGAUCACCCAUGUUUCCCUCUGGGCUUUCGGAGAAGGCAGUUAUC,0.0525 µM,0.0437 µM,–,–
CAGUUUUGAGGAUAUCCAUCCUCCUACAUGAGGAUCACCCAUGUUUCCCUCUGGGUUUUCGGAGAAGGCAGUUAUU,0.326 µM,0.283 µM,–,–
CAUAAGAUAGGAUAUACAGGCCCGUCUUCAUAUUGAUCCCGACAUGAGGAUCACCCAUGUAGAAGGAUCAUAUG,0.0135 µM,0.0134 µM,–,–
CAUAUACAGGGAGGAUAUAACAUGAGGAUCACCCAUGUGCAAUGCUCAAUGUUAGAAGGCCCAAUAGAAUCGCAAAAGGCAUCC,0.0898 µM,0.272 µM,–,–
CAUCAUUCUGUAAGGAUAUUAAUCGAGUGACUUAUUAAGAAGGUACAUGAGGAUCACCCAUGUGGGAGGUGAGG,0.363 µM,0.947 µM,–,–
CAUGUGUAAGGAUAUGACAAUGGUAUCGAAAGAUACCAUUGUCAGAAGGUACAUGAGGAUCACCCAUGUGGAUC,0.198 µM,0.091 µM,–,–
CAUUAAUUAAUUAUAUUAAUUAUACAGGAUAUGUAACAUGAGGAUCACCCAUGUAUUCAAUGUAAACAGAAGGGUAUAUCUAGU,0.0146 µM,0.013 µM,–,–
CAUUCGUGUCUAGGAUAUGAGUGACAAGCACGAGAUUUUCUCGCCGCUAGCUCAGAAGGAGACAUGAGGAUCACCCAUGUAAGG,0.0964 µM,0.0174 µM,–,–
CCAAGGAGAGGAUAUACACGGUUAUGGCCUCUUGAGUGGCGACAUGAGGAUCACCCAUGUAGAAGGCUCAGGGC,0.0203 µM,0.0574 µM,–,–
CCACAGGUAGGAUAUGCUGGGUGGGAUAAAUAUUUCCUGAGACAUGAGGAUCACCCAUGUAGAAGGACCAAAAG,0.0183 µM,0.0161 µM,–,–
CCACGAGACUAAGGAUAUGGAGUGUCAACAUAAAACAUGAGGAUCACCCAUGUAAAGAGUACAAUUCAGAAGGUAGAGACGUGG,–,–,0.0219 µM,0.0215 µM
CCACGAGACUAAGGAUAUGGAGUGUCAACAUAAAACAUGAGGAUCACCCAUGUAAAGAGUACGAUUCAGAAGGUAGAGACGUGG,–,–,0.0383 µM,0.0237 µM
CCACGGCACUCGUUGGUACGGGCAGAGGAUAUCGACAUGAGGAUCACCCAUGUGGAUGUAUAUGUCGAGAAGGCUGAUUCGUCU,0.044 µM,0.197 µM,–,–
CCACGUCACAUCUACAUGAGGAUCACCCAUGUCGAAAGACAUGAGGAUAUGCAUCCUAAUUGGAUGCAGAAGGCAUGGACGUGG,–,–,1.08 µM,0.0712 µM

Sequence,apparent Kd [1],apparent Kd [2],apparent Kd [3],apparent Kd [4]
CCACGUCCCAUUAACAUGAGGAUCACCCAUGUCAAAAGACAUGAGGAUAUGCUACCUAAUUGGUAGCAGAAGGCAUGGACGUGG,–,–,0.953 µM,0.0878 µM
CCACUCUAUGCAGGAUAUCGAGCCUGGGCCUUAUUUUUUGUAAACAUGAGGAUCACCCAUGUCUUCGAGAAGGGCAUAACAACG,0.178 µM,0.241 µM,–,–
CCAGAGGUCACAGGAUAUGACUCGUCCAAUUGGUCAGAAGGGUGAAUCACAUUAUGUAUACAUGAGGAUCACCCAUGUCCUACG,–,–,0.0644 µM,0.165 µM
CCAGAGUGAGGAUAUGCAUAAAGGUGCUGUCCCGUGGCUUGACAUGAGGAUCACCCAUGUAGAAGGUGCGUUGU,0.0487 µM,0.0403 µM,–,–
CCAUAACUGUGAGGAUAUUGUUGCGUUUAGUGACGAGAAGGCAUUCAUGUGAUAUAUACAUACAUGAGGAUCACCCAUGUUGUA,–,–,0.031 µM,0.0255 µM
CCAUCGAGUGUGAGGAUAUGCUGGUCCUUGGAUCAGCAGAAGGCACAUGAGGAUCACCCAUGUGGAAACGGUGG,0.0267 µM,0.191 µM,–,–
CCAUGCGGAUGAGGAUAUUCAUCCAUGAGGAUAGAAGAAGGCAUACAUGAGGAUCACCCAUGUAUACGCAUGAGGAUCCCUUAC,0.0273 µM,0.0223 µM,–,–
CCAUGCGGAUGAGGAUAUUCAUCUAUGAGGAUAGAAGAAGGCAUACAUGAGGAUCACCCAUGUAUACGCAUGAGGAUCCCUUAC,0.024 µM,0.026 µM,–,–
CCAUGUUAGCAGGAUAUGCCAUUAUUCCUUUACGCAGAAGGGCUUACAUGAGGAUCACCCAUGUAACAUUUCAU,0.0134 µM,0.0295 µM,–,–
CCCAGUUAUCUAGGAUAUUGUACAUGAGGAUCACCCAUGUAAUAAAUGAGGAUUUCGGGUGUCUACAAGAAGGAGAGGAUAGGC,0.0286 µM,0.0261 µM,–,–
CCCGCCAUACAGAAGGGAAACAUGAGGAUCAGCCGCGACAUGAGGAUCACCCAUGUUUACCUAUUUCAGGAUAUGUACACUCCC,–,–,0.47 µM,0.225 µM
CCCGUCAUCGAGAAGGCCUCAACAUGAGGAUCACCCAUGUUGUAAUAUGGGAGGAUAUCGAUGAUACAGCUACGUUUCGUAGGG,–,–,0.0173 µM,0.00633 µM
CCGAAUGUCACAGGAUAUGGUCCGGGCUCACGACCAGAAGGGUGAUCUCACAUGAGGAUCACCCAUGUGUAGGCGUUAGGCUAC,–,–,0.0353 µM,0.114 µM
CCGAGUAGCGCAGGAUAUGACUUGGUUGUUUGGUCAGAAGGGUGAUUCUCGGUAAGAAACAGGACAUGAGGAUCACCCAUGUCA,–,–,0.102 µM,0.0249 µM
CCGGAAAAGGAGGAUAUAGGAGUCGAUAGACACCUAGAAGGUCUGACAUGAGGAUCACCCAUGUGUCCUACCGG,0.0212 µM,0.0302 µM,–,–
CCGGAAACGGGUAGCCAGACAUGAGGAUCACCCAUGUGAUCAGAGGAUAUGGAUCCUAAUUGGAUCCAGAAGGCUGUCAGCUAC,–,–,0.554 µM,0.0748 µM
CCGGAAACGGGUAGCCUGACAUGAGGAUCACCCAUGUGAACCGAGGAUAUGGAUCCUAAUUGGAUCCAGAAGGUGGCAGGCUAC,–,–,0.681 µM,0.245 µM
CCGGAAACGGGUAGCCUGACAUGAGGAUCACCCAUGUGAUCCAAGGAUAUGGAUCCUAAUUGGAUCCAGAAGGUGGUUGGCUAC,–,–,0.0767 µM,1.2 µM
CCGGAAACGGGUAGCUGACAUGAGGAUCACCCAUGUGUUUCACAGGAUAUGGAUCCUAAUUGGAUCCAGAAGGGUGUCAGCUAC,–,–,1.04 µM,0.157 µM
CCGGAUACGGGUAGCUGACAUGAGGAUCACCCAUGUGAAUCUGAGGAUAUGGAUCCUAAUUGGAUCCAGAAGGCAGUCAGCUAC,–,–,0.618 µM,0.0616 µM
CCGGCAUAGGAGGAUAUAGGAGUCGAUAGACACCUAGAAGGCCUGACAUGAGGAUCACCCAUGUGUCCUACCGG,0.0141 µM,0.0232 µM,–,–
CCGUUACAUGAGGAUCACCCAUGUGAGGAUAUCGGGAUGACUGGCAGCGUGCGGGACACGAGAAGGCACUGGGC,0.0555 µM,0.0651 µM,–,–
CCUAAGGACACAGGAUAUAGCGUGGUUGCUGGGCUCCAACGGCGAGCGGCGCUAGAAGGGUGACCACAUGAGGAUCACCCAUGU,–,–,0.532 µM,0.162 µM
CCUAGUUGGUAAGGAUAUCCUACACUGUUCUGACCCGUGCAAGCUACAUGAGGAUCACCCAUGUAGGAGAAGGUGCGUCAACGC,0.00911 µM,0.00913 µM,–,–
CCUAUAAGAAAAUAGACGAAGUGGCCAGAAGGUGAAUGCCACAUGAGGAUCACCCAUGUUUCGAUCAAGGAUAUGGUUUCUCAC,–,–,0.497 µM,0.129 µM
CCUAUACAUGAGGAUCACCCAUGUCAGGAUAUAGAAAGCCGCGGAAUAGGCCGCGGCACUAGAAGGGACUGGCU,0.0275 µM,0.0405 µM,–,–
CCUAUGUAAGGAUAUAGCCACAUUACGAAUAAGUAGUGUGGCUAGAAGGUACAUGAGGAUCACCCAUGUAUGGG,0.195 µM,0.0406 µM,–,–
